Assay outcomes (PubChem)
Sampled rows, rich in hits. Any-hit rate of the full collection: about 4.7%.
MC4R antagonist: MC4R antagonists of cAMP signaling, primary screen, cell-based, TR-FRET, antagonist arm of biased-ligand search; Melanocortin receptor 4 (Homo sapiens), P32245; MC4R-expressing cells, MTII-stimulated cAMP, LANCE TR-FRET; inhibition, % at 6.5 µM; 360,000 compounds, 0.48% hits;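 active = inhibition above its plate's cutoff, the mean of tested wells on that plate plus 3 SD, cut at about 29% in these data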
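material = U2OS cells stably expressing human melanocortin 4 receptor (MC4R) | also added = Melanotan II challenge | dosing = single nominal compound dose of 6.5 µM | detection = TR-FRET with Eu-cAMP and labeled anti-cAMP, 671 nm | replication = singlicate | timing = compound 30 min, challenge 1 h, detection 1 h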
AHR act: AHR activators, primary screen, cell-based, luminescence, luciferase reporter, human. AHR-responsive luciferase reporter cells. activation, % at 5 µM. 320,000 compounds, 2.5% hits. AID 2796, 2010; in the data active = activation above about 47%
MC4R barr agon: MC4R agonists recruiting beta-arrestin, primary screen, cell-based, luminescence, agonist arm of biased-ligand search | Melanocortin receptor 4 (Homo sapiens), P32245 | activation, % at 8.9 µM | U2OS MC4R beta-arrestin complementation; percent of melanotan II response, DMSO zero | AID 540308, 2011 | 360,000 compounds, 0.98% hits;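 active = activation above a per-plate cutoff, the mean activation of sample wells on that plate plus 3 SD, cut at about 8% in these data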
m5-HT2A agonist: mouse Htr2a agonists via beta-arrestin recruitment, primary screen, cell-based, luminescence; CHO-K1 mHTR2A beta-arrestin complementation; percent of 30 µM serotonin response; activation, % at 7.6 µM; 360,000 compounds, 0.66% hits;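 active = activation above a run cutoff, the mean activation of all tested compounds plus 3 SD, cut at about 14% in these data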
Target sequence (P35363 whole entry, looked up): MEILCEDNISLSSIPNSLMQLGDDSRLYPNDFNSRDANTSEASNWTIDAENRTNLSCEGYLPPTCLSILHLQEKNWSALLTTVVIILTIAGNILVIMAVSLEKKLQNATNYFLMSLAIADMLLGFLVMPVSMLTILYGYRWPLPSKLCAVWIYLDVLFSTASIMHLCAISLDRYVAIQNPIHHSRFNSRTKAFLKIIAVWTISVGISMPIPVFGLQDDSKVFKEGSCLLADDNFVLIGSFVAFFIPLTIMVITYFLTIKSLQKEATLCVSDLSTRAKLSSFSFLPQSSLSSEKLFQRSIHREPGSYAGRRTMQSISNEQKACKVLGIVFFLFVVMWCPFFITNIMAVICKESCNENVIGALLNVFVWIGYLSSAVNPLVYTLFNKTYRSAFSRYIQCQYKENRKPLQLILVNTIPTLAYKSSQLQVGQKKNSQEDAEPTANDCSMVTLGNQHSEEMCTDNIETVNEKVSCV
GAA850 FXN act: FXN promoter activators, primary screen, cell-based, luciferase luminescence, HEK293 lucGAA850; 360,000 compounds, 0.56% hits; HEK293 lucGAA850 FXN promoter luciferase reporter, 24 h; percent of 10 µM SAHA response; AID 540364, 2011; activation, % at 6 µM;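 active = activation above the average of all compounds screened plus 3 SD, cutoff fixed separately per campaign, cut at about 7.5% in these data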
AHR act cf: AHR activators, confirmation, cell-based, luminescence, luciferase reporter, human. human cells, AHR-responsive luciferase reporter. AID 2845, 2010. 2,300 compounds, 87% hits. shares compounds with AHR act. activation, % at 9 µM; in the data active = activation above about 49%;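 also: HepG2 hepatoma cells carrying a DRE-driven firefly luciferase reporter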
PXR counter: human PXR activators, counter-screen for AHR activator project, cell-based, luciferase luminescence. activation, % at 11.6 µM. cell-based PXR reporter. 2,300 compounds, 88% hits. shares compounds with AHR act; in the data active = activation above about 11%;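 also: human hepatoma DPX-2 cells expressing full-length human PXR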
cAMP nonselect: nonselective cAMP signaling inhibitors, parental cells, counter-screen for MC4R biased antagonist project, cell-based, TR-FRET, U2OS, forskolin, triplicate | shares compounds with MC4R antagonist | LANCE TR-FRET | inhibition, % at 6.5 µM | 1,600 compounds, 26% hits | AID 602193, 2012;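 active = mean inhibition over triplicates above the low-control well mean plus 3 SD, set per campaign, cut at about 13% in these data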;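 also: signal is single emission at 671 nm which falls as cellular cAMP rises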
MC4R cAMP antag: MC4R cAMP antagonists, retest, confirmation, cell-based, TR-FRET | shares compounds with MC4R antagonist | 1,600 compounds, 27% hits | inhibition, % at 6.5 µM | MC4R-expressing cells, MTII-stimulated cAMP; in the data active = inhibition above about 29%
GAA30 counter: GAA30 FXN promoter activators, confirmation, counter-screen for GAA850 frataxin promoter activator project, cell-based, luminescence, HEK293, lucGAA30, triplicate. shares compounds with GAA850 FXN act. HEK293 lucGAA30 FXN promoter luciferase, 24 h; DMSO = 0%, 5 µM ipriflavone = 100%. activation, % at 6 µM. 1,900 compounds, 66% hits. AID 588350, 2011;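 active = mean activation above the mean of solvent-only control wells plus 3 SD, cut at about 22% in these data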;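 also: counterscreen of GAA850 promoter hits where activity marks nonselective or luminescence artifacts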
FXN GAA850 conf: FXN GAA850 promoter activators in reporter cells, confirmation, cell-based, luminescence, HEK293 lucGAA850, triplicate; shares compounds with GAA850 FXN act; HEK293 lucGAA850 FXN promoter luciferase reporter, 24 h; 100% = activation by SAHA; activation, % at 6 µM; 1,900 compounds, 86% hits;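 active = mean activation above a set limit taken from the primary screen, cut at about 8% in these data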
OPRM1 ag: OPRM1 agonists via beta-arrestin recruitment, confirmation, counter-screen for mouse HTR2A agonist project, cell-based, luminescence, single concentration; 2,300 compounds, 5.3% hits; U2OS OPRM1 beta-arrestin PathHunter; DMSO 0%, DAMGO 9.3 µM 100%; shares compounds with m5-HT2A agonist; activation, % at 9.3 µM;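 active = mean activation above the mean of DMSO-only wells plus 3 SD, cut at about 0.5% in these data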
m5-HT2A ag conf: mouse HTR2A agonists, beta-arrestin recruitment, confirmation, cell-based, luminescence, CHO-K1 PathHunter, triplicate; 2,300 compounds, 19% hits; DMSO 0%, 30 µM serotonin 100%; shares compounds with m5-HT2A agonist; activation, % at 7.6 µM;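 active = mean activation across triplicates above the hit threshold derived in the original primary screen, cut at about 15% in these data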
Each line names hits and unclear results; the compound was inactive in the other large screens (follow-up assays come after a bar, where shown).

Cc1[nH]c(=O)[nH]c(=O)c1S(=O)(=O)N1CCCC(C(=O)N2CCN(c3ccccc3Cl)CC2)C1 (stereo not given)	none
C=CCNc1sc(C(=O)c2ccccc2)c(N)c1-c1nc2ccccc2s1	AHR act 132, GAA850 FXN act 8.0 | AHR act cf 90 | PXR counter 44 | GAA30 counter inactive | FXN GAA850 conf 11
CC(C)=CCC[C@H](C)C[C@@H]1CC2=C(C(=O)OC(C)(C)O2)[C@@H](c2ccc(F)cc2)O1	none (no result: MC4R antagonist, AHR act, MC4R barr agon, GAA850 FXN act)
Cc1ccc(C(=O)N=c2sccn2C)cc1C	AHR act 194, m5-HT2A agonist 18 | AHR act cf 136 | PXR counter 41 | OPRM1 ag inactive | m5-HT2A ag conf inactive
O=C(NCCCn1ccnc1)c1cc(-c2cccs2)on1	AHR act 143, GAA850 FXN act 41 | AHR act cf 458 | PXR counter 46 | GAA30 counter 159 | FXN GAA850 conf 114
Cc1ccc(C)c(NC(=S)c2ccccn2)c1	AHR act 118, GAA850 FXN act 13 | AHR act cf 106 | PXR counter 26 | GAA30 counter 78 | FXN GAA850 conf 28
CC(=O)Nc1ccc(S(=O)(=O)N(C)CC(=O)OCC(=O)NC(C)C23CC4CC(CC(C4)C2)C3)cc1 (stereo not given)	MC4R antagonist 30 | cAMP nonselect inactive | MC4R cAMP antag inactive
Cn1cc(CNC(=O)Nc2ccc3c(c2)OCO3)cn1	none
O=C(Cn1ncc(Cl)c(Cl)c1=O)NC(=O)NC1CCCCC1	MC4R antagonist 38 | cAMP nonselect 36 | MC4R cAMP antag 67
Cc1ccc(Cn2ccc(NC(=O)c3cc(-c4ccc(Br)cc4)on3)n2)cc1	none
CC(=O)Nc1sc2c(c1C#N)CCC(C)C2 (stereo not given)	none
COc1ccc(-c2noc(-c3ccc(Br)o3)n2)cc1OC	none
COc1ccc(-c2ccc(SCC(=O)NCc3ccco3)nn2)cc1OC	none
CCc1ccc(NC(=O)c2sccc2-n2cccc2)cc1	AHR act 102, m5-HT2A agonist 15 | AHR act cf 141 | PXR counter 41 | OPRM1 ag inactive | m5-HT2A ag conf inactive
Cc1cc(C(=O)OCC(=O)c2ccc(Br)s2)no1	MC4R antagonist 37 | cAMP nonselect inactive | MC4R cAMP antag inactive
CCN(Cc1ccccc1)S(=O)(=O)c1ccc(S(=O)(=O)N2CCN(C)CC2)cc1	none
O=C1COc2ccc(S(=O)(=O)CCC(=O)N3CCN(c4cccc(Cl)c4)CC3)cc2N1	none
O=C(Nc1nnc(C2CC2)s1)c1ccc(S(=O)(=O)c2ccccc2)cc1	none
OCCN1CCN(c2cc(C(F)(F)F)nc3c(F)cccc23)CC1	MC4R antagonist 30 | cAMP nonselect inactive | MC4R cAMP antag inactive
COC(=O)C1=C(C(=O)OC)SC2(S1)C(C(=O)OC)=C(C(=O)OC)SC1=C2c2cc(C)cc(C)c2NC1(C)C	MC4R antagonist 53 | cAMP nonselect 15 | MC4R cAMP antag 40
O=C(CSc1nccn1Cc1ccc(F)cc1)NC1CCCCC1	none (no result: AHR act)
Cc1cc(C(=O)O)ccc1-c1ccc(/C=C2\NC(=O)N(Cc3ccccc3Cl)C2=O)o1	MC4R antagonist 37 | cAMP nonselect inactive | MC4R cAMP antag inactive
O=C(NC1=NCCS1)C1CCN(S(=O)(=O)c2ccccc2C(F)(F)F)CC1	none
Cc1cc(F)ccc1S(=O)(=O)N1CCCOC1CNC(=O)C(=O)NC1CCCC1 (stereo not given)	none
COCCCNC1=C(C#N)C(=O)NC(c2cccs2)S1 (stereo not given)	none (no result: AHR act)
Fc1ccc2nc3[nH]c4ccccc4c3nc2c1	AHR act 134, m5-HT2A agonist 22 | AHR act cf 189 | PXR counter 21 | OPRM1 ag inactive | m5-HT2A ag conf inactive
COc1cccc2cc(C(=O)C3=C(O)C(=O)N(Cc4ccco4)C3c3cccnc3)oc12 (stereo not given)	MC4R antagonist 29 | cAMP nonselect 27 | MC4R cAMP antag 44
COCCCn1c(C)cc(C(=O)COC(=O)C23CC4CC(CC(O)(C4)C2)C3)c1C	none (no result: AHR act)
O=[N+]([O-])c1ccccc1CN1CCN(c2ncccn2)CC1	none
CSc1sc(C)cc1C1C(C#N)=C(N)N(c2cccnc2)C2=C1C(=O)CC(C)(C)C2 (stereo not given)	MC4R antagonist 29 | cAMP nonselect inactive | MC4R cAMP antag inactive
Clc1ccc(OCCCCCN2CCCC2)c(Br)c1	MC4R antagonist 30 | cAMP nonselect inactive | MC4R cAMP antag inactive
O=C(c1ccccc1Cc1ccccc1)N1CCN(S(=O)(=O)c2ccccc2Br)CC1	none
COc1ccc(Nc2nccc(-c3cccc(N)c3)n2)cc1	AHR act 132, GAA850 FXN act 13 | AHR act cf 54 | PXR counter 30 | GAA30 counter 130 | FXN GAA850 conf 100
